Assay results as given in ChEMBL document CHEMBL4765303, “Synthesis and evaluation of butein derivatives for in vitro and in vivo inflammatory response suppression in lymphedema” (Eur J Med Chem, 2020).
In brackets after ≈: the same amount, converted by molar mass. Values belong to the molecule of their own block, whether it stands above or below them. Activity calls are given as the source filed them. The calls are words filed in the database; no cut-off is given here.

What was measured:
[1] = AUC (0 to infinity) in CD-1 mouse at 1 mg/kg, iv measured upto 1440 mins by LC/MS/MS analysis; assay type: ADME, organism-based; design: route intravenous, dose 1 mg/kg, time <=1440; details: in vivo, 24 h
How it was run: (§1)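 Male CD-1 mice, 5 weeks old, dosed once, either by tail vein at 1 mg/kg or orally at 20 mg/kg or 100 mg/kg. Plasma levels give Cmax, Tmax and AUC. Values are mean ± SD from three mice. A prodrug is quantified through its main metabolite, the parent compound (LOQ <1 ng/mL).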

[2] = Inhibition of LPS stimulated TNF alpha production in Balb/c mouse peritoneal macrophages measured by ELISA plate reader method; assay type: functional; details: Macrophage
Mus musculus [3] = assay: Antiinflammatory activity in orally dosed surgical-induced lymphedema ICR mouse model assessed as reduction in neutrophil infiltration administered for 7 days before surgery and measured 7 days after surgery; assay type: functional, organism-based; details: time 14.0 day
How it was run: (§2)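 Surgical lymphedema model in male ICR mice with oral pretreatment starting 7 days before surgery. Right hind-limb tissue taken 15–25 mm distal on day 7 post-surgery and H&E-stained to assess dermal tissue and neutrophils. Groups: normal, vehicle, treated.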

[4] = Inhibition of LPS stimulated TNF alpha production in Balb/c mouse peritoneal macrophages at 20 uM measured by ELISA plate reader method; assay type: functional; details: Macrophage
How it was run: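 Thioglycollate-elicited peritoneal exudate cells from male Balb/c mice, adherent fraction after overnight plating at 37 °C. Cells stimulated with 100 ng/mL LPS for 24 h with compound at 20 µM. Supernatant TNF-α measured by ELISA. Mean ± SD, n = 3.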

Mus musculus [5] = assay: Antiinflammatory activity in orally dosed surgical-induced lymphedema ICR mouse model assessed as reduction in PPARgamma mRNA expression administered 7 days before surgery and measured 7 days after surgery by RT-PCR analysis; assay type: functional, organism-based; details: time 14.0 day
[6] = Cmax in CD-1 mouse at 1 mg/kg, iv measured upto 1440 mins by LC/MS/MS analysis; assay type: ADME, organism-based; design: route intravenous, dose 1 mg/kg, time <=1440; details: in vivo; how it was run: as §1
[7] = Kinetic solubility of compound in water; assay type: physicochemical; details: read-out: Kinetic_solubility
[8] = Cmax in CD-1 mouse at 20 mg/kg, po measured upto 1440 mins by LC/MS/MS analysis; assay type: ADME, organism-based; design: route oral, dose 20 mg/kg, time <=1440; details: in vivo; how it was run: as §1
[9] = Tmax in CD-1 mouse at 100 mg/kg, po measured upto 1440 mins by LC/MS/MS analysis; assay type: ADME, organism-based; details: in vivo; how it was run: as §1
Mus musculus [10] = assay: Antiinflammatory activity in orally dosed surgical-induced lymphedema ICR mouse model assessed as reduction in Fabp4 administered 7 days before surgery and measured 7 days after surgery by Western blot analysis; assay type: functional, organism-based; details: time 14.0 day
[11] = Metabolic stability in mouse liver microsomes assessed as percentage of compound remaining after 30 mins; assay type: ADME, Microsome; details: read-out: Stabilty
How it was run: (§3)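 Phase I stability in liver microsomes from mouse, rat and human. Percent of compound remaining measured 30 min after reaction. Buspirone included as a control metabolized in Phase I.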

Mus musculus [12] = assay: Antiinflammatory activity in orally dosed surgical-induced lymphedema ICR mouse model assessed as reduction in dermal layer lymphedema tissue administered for 7 days before surgery and measured 7 days after surgery; assay type: functional, organism-based; details: time 14.0 day; how it was run: as §2
Mus musculus [13] = assay: Antiinflammatory activity in orally dosed surgical-induced lymphedema ICR mouse model assessed as reduction in PPARgamma expression administered 7 days before surgery and measured 7 days after surgery by Western blot analysis; assay type: functional, organism-based; details: time 14.0 day
Mus musculus [14] = assay: Antiinflammatory activity in orally dosed surgical-induced lymphedema ICR mouse model assessed as reduction in TNF-alpha expression administered 7 days before surgery and measured 7 days after surgery; details: time 14.0 day
Mus musculus [15] = assay: Antiinflammatory activity in orally dosed surgical-induced lymphedema ICR mouse model assessed as reduction in lymphedema volume administered for 7 days before surgery and measured 7 days after surgery relative to control; assay type: functional; details: time 14 day
How it was run: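 Lymphedema induced in the right lower limb of anesthetized male ICR mice by removing the superficial inguinal, popliteal and deep inguinal lymph nodes and a femoral lymphatic vessel, with limited cautery. Oral dosing at 100 mg/kg/day started 7 days before surgery and continued every 2 days afterwards. Limb volume measured by caliper on day 7 by blinded observers and compared with vehicle.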

[16] = Dissociation constant, pKa of compound; assay type: physicochemical
[17] = Cmax in CD-1 mouse at 100 mg/kg, po measured upto 1440 mins by LC/MS/MS analysis; assay type: ADME, organism-based; design: route oral, dose 100 mg/kg, time <=1440; details: in vivo; how it was run: as §1
[18] = AUC (0 to infinity) in CD-1 mouse at 100 mg/kg, po measured upto 1440 mins by LC/MS/MS analysis; assay type: ADME, organism-based; design: route oral, dose 100 mg/kg, time <=1440; details: in vivo; how it was run: as §1
Mus musculus [19] = assay: Antiinflammatory activity in orally dosed surgical-induced lymphedema ICR mouse model assessed as reduction in PPARgamma expression administered 7 days before surgery and measured 7 days after surgery by immunofluorescence analysis; assay type: functional, organism-based; details: time 14.0 day
How it was run: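 Surgical lymphedema in male ICR mice with oral pretreatment. Limb tissue harvested on day 7 post-surgery. Sections immunostained with anti-mouse PPARγ, Alexa Fluor 488 secondary and DAPI, then examined by fluorescence microscopy.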

Mus musculus [20] = assay: Antiinflammatory activity in orally dosed surgical-induced lymphedema ICR mouse model assessed as reduction in TNF-alpha mRNA expression administered 7 days before surgery and measured 7 days after surgery by RT-PCR analysis; assay type: functional, organism-based; details: time 14.0 day
[21] = AUC (0 to infinity) in CD-1 mouse at 20 mg/kg, po measured upto 1440 mins by LC/MS/MS analysis; assay type: ADME, organism-based; design: route oral, dose 20 mg/kg, time <=1440; details: in vivo, 24 h; how it was run: as §1
[22] = Metabolic stability in rat liver microsomes assessed as percentage of compound remaining after 30 mins; assay type: ADME, Microsome; details: read-out: Stabilty; how it was run: as §3
[23] = Tmax in CD-1 mouse at 20 mg/kg, po measured upto 1440 mins by LC/MS/MS analysis; assay type: ADME, organism-based; details: in vivo; how it was run: as §1
Mus musculus [24] = assay: Antiinflammatory activity in orally dosed surgical-induced lymphedema ICR mouse model assessed as reduction in Fabp4 mRNA expression administered 7 days before surgery and measured 7 days after surgery by RT-PCR analysis; assay type: functional, organism-based; details: time 14.0 day
[25] = Metabolic stability in human liver microsomes assessed as percentage of compound remaining after 30 mins; assay type: ADME, Microsome; details: read-out: Stabilty; how it was run: as §3
[26] = Tmax in CD-1 mouse at 1 mg/kg, iv measured upto 1440 mins by LC/MS/MS analysis; assay type: ADME, organism-based; details: in vivo; how it was run: as §1
[27] = Oral bioavailability in CD-1 mouse at 20 mg/kg measured upto 1440 mins by LC/MS/MS analysis; assay type: ADME, organism-based; details: in vivo, 24 h
How it was run: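 Male CD-1 mice (5 weeks) dosed orally at 20 mg/kg, with a 1 mg/kg tail-vein reference group. Bioavailability calculated as (AUCpo/AUCiv) × 100. Mean ± SD, three mice.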

SMILES: O=C(/C=C/c1ccc(O)c(O)c1)c1ccc(O)cc1O [BUTEIN]
AUC [1]: 6.7 ng·h/mL
IC50 [2]: 43.3 µM
inhibition (Mus musculus [3]): Active
inhibition at 20 µM [4]: 20%
inhibition (Mus musculus [5]): Active
Cmax [6]: 41 ng/mL
solubility kinetic [7]: 21 µg/mL (≈ 77.1 µM)
Cmax [8]: 43 ng/mL
Tmax [9]: 18 min
inhibition (Mus musculus [10]): Active
remaining at 0.5 h [11]: 9.93%
inhibition (Mus musculus [12]): Active
inhibition (Mus musculus [13]): Active
inhibition (Mus musculus [14]): Active
inhibition (INH) (Mus musculus [15]): 52%
pKa [16]: 7.96
Cmax [17]: 601 ng/mL
AUC(0-inf) ([18]; CD-1, mouse): 251 ng·h/mL
inhibition (Mus musculus [19]): Active
inhibition (Mus musculus [20]): Active
AUC [21]: 21 ng·h/mL
remaining at 0.5 h [22]: 18.1%
Tmax [23]: 18 min
inhibition (Mus musculus [24]): Active
remaining at 0.5 h [25]: 61.6%
Tmax [26]: 6 min

SMILES: Cc1cc(O)ccc1C(=O)/C=C/c1ccc(O)c(O)c1
IC50 [2]: 48.4 µM
inhibition at 20 µM [4]: 41%

SMILES: O=C1CC2(CCCC2)CC(=O)N1CCCCN1CCN(c2ncccn2)CC1 [BUSPIRONE]
remaining at 0.5 h [11]: 0.0183%
remaining at 0.5 h [22]: 0.0928%
remaining at 0.5 h [25]: 4.7%

SMILES: CC(C)Oc1cc(O)ccc1C(=O)/C=C/c1ccc(O)c(O)c1
inhibition at 20 µM [4]: 64%

SMILES: O=C(/C=C/c1ccc(F)c(O)c1)c1ccc(O)cc1O
inhibition at 20 µM [4]: 22%

SMILES: CC(=O)Oc1ccc(C(=O)/C=C/c2ccc(OC(C)=O)c(OC(C)=O)c2)c(OC(C)=O)c1
IC50 [2]: 12.8 µM
inhibition at 20 µM [4]: 73%

SMILES: Cc1ccc(C(=O)/C=C/c2ccc(O)c(O)c2)cc1
IC50 [2]: 18.6 µM
inhibition at 20 µM [4]: 61%

SMILES: O=C(/C=C/c1ccc(O)c(O)c1)c1ccc(O)cc1F
inhibition at 20 µM [4]: 32%

More lines, main results first:

IC50 [2]: 18.9 µM
SMILES: Cc1ccc(C(=O)Oc2cc(O)ccc2C(=O)/C=C/c2ccc(O)c(O)c2)cc1

IC50 [2]: 17.3 µM
solubility kinetic [7]: 28 µg/mL (≈ 102 µM)
remaining at 0.5 h [11]: 7.26%
pKa [16]: 9.23
remaining at 0.5 h [22]: 21.1%
remaining at 0.5 h [25]: 38%
SMILES: O=C(/C=C/c1ccc(O)c(O)c1)c1ccc(Cl)cc1
inhibition at 20 µM [4]: 62%
inhibition (INH) (Mus musculus [15]): 53%

AUC [1]: 163 ng·h/mL
IC50 [2]: 14.6 µM
Cmax [6]: 110 ng/mL
solubility kinetic [7]: 136 µg/mL (≈ 361 µM)
Cmax [8]: 83 ng/mL
Tmax [9]: 24 min
remaining at 0.5 h [11]: 4%
pKa [16]: 3.38
Cmax [17]: 1600 ng/mL
AUC ([18]; mouse, 24 h): 1224 ng·h/mL
AUC [21]: 141 ng·h/mL
F [27]: 4%
remaining at 0.5 h [22]: 7%
Tmax [23]: 24 min
remaining at 0.5 h [25]: 2%
Tmax [26]: 12 min
SMILES: O=C(Oc1cc(O)ccc1C(=O)/C=C/c1ccc(O)c(O)c1)c1ccccc1
inhibition (Mus musculus [3]): Active
inhibition at 20 µM [4]: 51%
inhibition (Mus musculus [5]): Active
inhibition (Mus musculus [10]): Active
inhibition (Mus musculus [12]): Active
inhibition (Mus musculus [13]): Active
inhibition (Mus musculus [14]): Active
inhibition (INH) (Mus musculus [15]): 70%
inhibition (Mus musculus [19]): Active
inhibition (Mus musculus [20]): Active
inhibition (Mus musculus [24]): Active

IC50 [2]: 17.9 µM
SMILES: O=C(Oc1cc(O)ccc1C(=O)/C=C/c1ccc(O)c(O)c1)c1ccc(Cl)cc1

IC50 [2]: 20.8 µM
SMILES: COc1ccc(C(=O)Oc2cc(O)ccc2C(=O)/C=C/c2ccc(O)c(O)c2)cc1
